Source: ChEMBL document CHEMBL1123351, “Synthesis and pharmacological evaluation of some 6-substituted 7-methyl-1,4-dioxa-7-azaspiro[4.5]decanes as potential dopamine agonists” (1986)

Assays:
Format in all cases: functional
Felis catus = assay: Compound was tested in vivo for dopamine agonist activity in the cat cardioaccelerator nerve assay; conditions: read-out: ID50 (the source's name)
Procedure, shortened: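 Cats anesthetized with pentobarbital sodium 30 mg/kg injected into the thoracic cavity. Compounds given intravenously at doses spaced 0.33 log intervals apart, with N = 3 per dose. Inhibition of cardioaccelerator nerve response measured.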

Rattus norvegicus [1] = assay: Compound was tested in vivo for dopamine agonist activity in the rat rotation assay after intravenous administration at the dose 1.38 (umol/kg)
Rattus norvegicus [2] = assay: Compound was tested in vivo for dopamine agonist activity in the rat rotation assay after intravenous administration at dose 0.46 (umol/kg)
Rattus norvegicus [3] = assay: Compound was tested in vivo for dopamine agonist activity in the rat rotation assay after intravenous administration at the 4.60 (umol/kg) dose
Rattus norvegicus [4] = assay: Compound was tested in vivo for dopamine agonist activity in the rat rotation assay after intravenous administration at dose 3.5 (umol/kg)

| Structure (SMILES) | ED50 (Felis catus) [µmol/kg] | Inhibition (Rattus norvegicus [1]) [%] | Inhibition (Rattus norvegicus [2]) [%] | Inhibition (Rattus norvegicus [3]) [%] | Inhibition (Rattus norvegicus [4]) [%] |
| --- | --- | --- | --- | --- | --- |
| CN1CCCC2(OCCO2)C1Cc1ccccc1 (stereo not drawn) | > 4 | 18 | 22 | 36 | – |
| CN1CCCC2(OCCO2)C1Cc1cccc2[nH]ccc12 (stereo not drawn) | 0.095 | – | – | – | – |
| CN1CCCC2(OCCO2)C1Cc1c[nH]c2ccccc12 (stereo not drawn) | > 4 | – | – | – | 32 |
| CN1CCc2cccc3c2[C@H]1Cc1ccc(O)c(O)c1-3 [APOMORPHINE] | 0.0348 | – | – | – | – |
